Reference: ChEMBL document CHEMBL4138273, “Cysteine-Derived Pleurotin Congeners from the Nematode-Trapping Basidiomycete Hohenbuehelia grisea” (J Nat Prod, 2018)
Converted amounts (≈) assume the structure as drawn. The source made the active and inactive calls. The calls are words filed in the database; no cut-off is given here.

What was measured:
Wickerhamomyces anomalus = test: Antimicrobial activity against Pichia anomala DSM 6766 after 16 to 48 hrs by serial dilution method; assay type: functional
Procedure, shortened: (§1)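 Yeasts and filamentous fungi were tested by serial dilution in 96-well plates in YMG medium. Inoculum was adjusted to 6.7 × 10^5 cells/mL. Highest tested level was 67 μg/mL (from 20 μL of 1 mg/mL stock) or 100 μg/mL (from 20 μL of 1.5 mg/mL stock). Ethanol (20 μL) was the negative control.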

Mucor hiemalis = test: Antimicrobial activity against Mucor hiemalis DSM 2656 after 16 to 48 hrs by serial dilution method; assay type: functional; procedure, shortened: as §1
Micrococcus luteus = test: Antimicrobial activity against Micrococcus luteus DSM 1790 after 16 to 48 hrs by serial dilution method; assay type: functional
Procedure, shortened: (§2)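 Inoculum was adjusted to 6.7 × 10^5 cells/mL. Top concentration was 67 μg/mL (20 μL of 1 mg/mL stock) or 100 μg/mL (20 μL of 1.5 mg/mL stock). Ethanol (20 μL) served as negative control.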

Yamadazyma tenuis = test: Antimicrobial activity against Candida tenuis MUCL 29892 after 16 to 48 hrs by serial dilution method; assay type: functional; procedure, shortened: as §1
[1] = tested on: Mycolicibacterium smegmatis; test: Antimicrobial activity against Mycobacterium smegmatis DSM 44200 after 16 to 48 hrs by serial dilution method; assay type: functional; procedure, shortened: as §2
Mucor plumbeus = test: Antimicrobial activity against Mucor plumbeus MUCL 49355 after 16 to 48 hrs by serial dilution method; assay type: functional; procedure, shortened: as §1
Staphylococcus aureus = test: Antimicrobial activity against Staphylococcus aureus DSM 346 after 16 to 48 hrs by serial dilution method; assay type: functional; procedure, shortened: as §2
Bacillus subtilis = test: Antimicrobial activity against Bacillus subtilis DSM10 after 16 to 48 hrs by serial dilution method; assay type: functional; procedure, shortened: as §2
KB 3-1 = test: Cytotoxicity against human KB3-1 cells after 5 days by MTT assay; assay type: functional, cell-based; conditions: KB 3-1, 120 h
Procedure, shortened: (§3)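 Mouse fibroblast L929 and HeLa-derived KB3.1 cells were seeded at 6 × 10^3 cells/well in 96-well plates. Cells were exposed to compounds for 5 days, and IC50 was determined.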

Rhodotorula glutinis = test: Antimicrobial activity against Rhodotorula glutinis DSM 10134 after 16 to 48 hrs by serial dilution method; assay type: functional; procedure, shortened: as §1
[2] = tested on: Schizosaccharomyces pombe; test: Antimicrobial activity against Schizosaccharomyces pombe DSM 70572 after 16 to 48 hrs by serial dilution method; assay type: functional, organism-based; procedure, shortened: as §1
L929 = test: Cytotoxicity against mouse L929 cells after 5 days by MTT assay; assay type: functional, cell-based; conditions: L929, 120 h; procedure, shortened: as §3
Candida albicans = test: Antimicrobial activity against Candida albicans DSM 1665 after 16 to 48 hrs by serial dilution method; assay type: functional; procedure, shortened: as §1
Escherichia coli = test: microbe, parasite or virus in culture; conditions: DSM 498

Row | Compound | MIC (Wickerhamomyces anomalus; Hansenula anomala) [mg/L] | MIC (Mucor hiemalis) [mg/L] | Activity (Micrococcus luteus) | MIC (Yamadazyma tenuis) [mg/L] | Activity [1] | MIC (Mucor plumbeus) [mg/L] | MIC (Staphylococcus aureus) [mg/L] | MIC (Bacillus subtilis) [mg/L] | MIC (Rhodotorula glutinis) [mg/L] | Activity [2] | Activity (Candida albicans) | Activity (Mucor hiemalis) | Activity (Mucor plumbeus) | Activity (Staphylococcus aureus) | Activity (Bacillus subtilis) | also measured
1 | C[C@@H]1CO[C@@H]2C3=C(C(=O)C=CC3=O)[C@H]3OC(=O)[C@@H]4CC[C@H]5[C@@H]1CC[C@@]25[C@@H]34 (racemic) | 66.7 (≈ 188 µM) | 16.7 (≈ 47.1 µM) | inactive | 100 (≈ 282 µM) | inactive | 100 (≈ 282 µM) | 66.7 (≈ 188 µM) | 100 (≈ 282 µM) | 33.3 (≈ 94 µM) | inactive | inactive |  |  |  |  | IC50 (KB 3-1): 2.8 mg/L (≈ 7.9 µM); IC50 (L929): 2.2 mg/L (≈ 6.21 µM)
2 | NC[C@H]1O[C@H](O[C@H]2[C@H](O)[C@@H](O[C@H]3O[C@H](CO)[C@@H](O)[C@H](N)[C@H]3O)[C@H](N)C[C@@H]2N)[C@H](O)[C@@H](O)[C@@H]1O [KANAMYCIN] |  |  |  |  |  |  |  |  |  |  |  |  |  |  |  | MIC [1]: 0.4 mg/L (≈ 0.826 µM)
3 | NYSTATIN |  | 16.7 |  | 12.5 |  | 12.5 |  |  | 16.7 |  |  |  |  |  |  | MIC (Wickerhamomyces anomalus): 16.7 mg/L; MIC [2]: 16.7 mg/L; MIC (Candida albicans): 16.7 mg/L
4 | C[C@@H]1CO[C@@H]2C3=C(CC4[C@H](C(=O)O)CCC5[C@@H]1CC[C@]452)C(=O)C=CC3=O (stereo partly specified) | 66.7 (≈ 187 µM) | 8.3 (≈ 23.3 µM) |  | 25 (≈ 70.1 µM) | inactive | 100 (≈ 281 µM) | 33.3 (≈ 93.4 µM) | 50 (≈ 140 µM) | 16.7 (≈ 46.9 µM) | inactive |  |  |  |  |  | MIC (Micrococcus luteus): 66.7 mg/L (≈ 187 µM); IC50 (KB 3-1): 8.5 mg/L (≈ 23.8 µM); IC50 (L929): 7.5 mg/L (≈ 21 µM); MIC (Candida albicans): 33.3 mg/L (≈ 93.4 µM)
5 | CC(=O)N[C@@H](CSC1=CC(=O)C2=C(CC3[C@H](C(=O)O)CCC4[C@@H]5CC[C@]34[C@@H]2OC[C@H]5C)C1=O)C(=O)O (stereo partly specified) | 66.7 (≈ 129 µM) |  | inactive | 100 (≈ 193 µM) | inactive |  |  |  | 33.3 (≈ 64.3 µM) | inactive | inactive | inactive | inactive | inactive | inactive | 
6 | C[C@@H]1CO[C@@H]2c3c(O)cc4scnc4c3C[C@H]3[C@H](C(=O)O)CC[C@H]4[C@@H]1CC[C@@]243 | 66.7 (≈ 167 µM) |  | inactive | 100 (≈ 250 µM) | inactive |  |  |  | 33.3 (≈ 83.4 µM) | inactive | inactive | inactive | inactive | inactive | inactive | 
7 | CN(C)[C@@H]1C(O)=C(C(N)=O)C(=O)[C@@]2(O)C(O)=C3C(=O)c4c(O)cccc4[C@@](C)(O)[C@H]3[C@H](O)[C@@H]12 [OXYTETRACYCLINE] |  |  |  |  |  |  | 6.7 (≈ 14.6 µM) |  |  |  |  |  |  |  |  | MIC (Micrococcus luteus): 0.4 mg/L (≈ 0.869 µM)
8 | C[C@@H]1CO[C@@H]2C3=C(CC4[C@H](C(=O)O)CCC5[C@@H]1CC[C@]452)C(=O)C(SC[C@H](O)C(=O)O)=CC3=O (stereo partly specified) |  |  | inactive |  | inactive |  |  |  |  | inactive | inactive | inactive | inactive | inactive | inactive | Activity (Wickerhamomyces anomalus): inactive; Activity (Yamadazyma tenuis): inactive; Activity (Rhodotorula glutinis): inactive
9 | CC1(C)S[C@@H]2[C@H](NC(=O)Cc3ccccc3)C(=O)N2[C@H]1C(=O)O [PENICILLIN G] |  |  |  |  |  |  |  | 6.3 (≈ 18.8 µM) |  |  |  |  |  |  |  | 
10 | O=C(O)c1cn(C2CC2)c2cc(N3CCNCC3)c(F)cc2c1=O [CIPROFLOXACIN] |  |  |  |  |  |  |  |  |  |  |  |  |  |  |  | MIC (Escherichia coli): 3.1 mg/L (≈ 9.36 µM)
